Reference: article PMC11522000 (Nature Microbiology, 2024)
In brackets after ≈: the same amount, converted by molar mass.

Legend:
C. parvum [1] = test: Host cell invasion assay; assay type: cell-based, Cryptosporidium parvum; settings: HCT-8, 3 h; EDI048 and KDU731 20 µM, wiskostatin 11.3 µM
Summary of the method: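 HCT-8 monolayers were 95–100% confluent. Compounds were added at twice the final concentration 1 h before infection with 50,000 primed oocysts per well. Plates were kept 3 h at 37 °C, 5% CO2, then washed with PBS-0.1% Tween 20, fixed in 4% PFA for 15 min at room temperature, permeabilized with 0.25% Triton X-100 and blocked in 4% BSA. Vacuoles were stained with fluorescein-VVL and nuclei with Hoechst, then imaged.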

HsPI(4)K = HsPI(4)K (Homo sapiens, UniProt Q9UBF8); test: PI; assay type: biochemical; settings: HsPI(4)K IC50, 3 μM ATP
HsPI(4)K, sequence (Q9UBF8 523-816 limits assumed): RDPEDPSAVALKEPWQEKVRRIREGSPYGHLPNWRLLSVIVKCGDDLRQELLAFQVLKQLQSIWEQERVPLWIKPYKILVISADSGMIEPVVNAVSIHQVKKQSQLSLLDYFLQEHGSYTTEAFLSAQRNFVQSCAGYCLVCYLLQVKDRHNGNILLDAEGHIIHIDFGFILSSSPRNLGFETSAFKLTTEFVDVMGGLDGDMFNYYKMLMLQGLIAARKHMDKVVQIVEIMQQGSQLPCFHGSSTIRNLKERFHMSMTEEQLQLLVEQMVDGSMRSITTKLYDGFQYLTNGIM

[2] = High-throughput equilibrium solubility; assay type: physicochemical; settings: pH 6.8, aqueous buffer, thermodynamic from solid
Summary of the method: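 Equilibrium solubility was measured by a miniaturized shake-flask method with HPLC quantification.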

Cytotoxicity assay = assay type: cell-based, human; settings: human, HepG2 cells (ATCC CRL-10741), HepG2 CC50, 96 h
Plasma stability [3] = assay type: in vitro ADME; settings: human
Summary of the method: (§1)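 Test compound was added to plasma and incubated at 37 °C in a shaking water bath, with samples taken at sequential timepoints. Samples were quenched with ice-cold acetonitrile and analysed by LC-MS/MS, and half-life was calculated from the depletion rate.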

[4] = Stability in intestinal S9 fraction; assay type: in vitro ADME; settings: mouse
Summary of the method: (§2)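 Test compound added to intestinal S9 fraction of each species to start the reaction. Incubated in a shaking water bath at 37 °C, with samples taken at sequential timepoints. Samples quenched with ice-cold acetonitrile and analysed by LC-MS/MS. Half-life calculated from the rate of parent compound depletion.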

C. parvum [5] = test: Mouse efficacy study; assay type: in vivo, C57BL/6 IFN-γ-knockout mice; settings: oral 10 mg kg^−1, 5 days; nitazoxanide 100 mg kg^−1
Plasma stability [6] = assay type: in vitro ADME; settings: mouse
Summary of the method: as §1

C. parvum [7] = test: Cytopathic effect; assay type: cell-based, Cryptosporidium parvum; settings: read-out: Cp CPE EC50; C. parvum, HCT-8, 48 h
Summary of the method: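 HCT-8 cells were grown at 37 °C, 5% CO2 in RPMI-1640 with 10% heat-inactivated FBS. Oocysts were excysted in 10 mM HCl/HBSS for 10 min at 37 °C, then in 2 mM sodium taurocholate in L-15/UltraCULTURE medium for 5 min. Infected cells were seeded onto pre-spotted compound (10-point, 3-fold dilution; DMSO and reference-inhibitor controls) and incubated 48 h. Cells were then lysed for a viability read-out, and concentration-response curves were fitted.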

[8] = Stability in intestinal S9 fraction; assay type: in vitro ADME; settings: human
Summary of the method: as §2

CpPI(4)K = target: T1, CpPI(4)K (Cryptosporidium parvum, UniProt Q5CVD3); test: PI; assay type: biochemical, C. parvum; settings: CpPI(4)K IC50, 3 μM ATP
T1 sequence (Q5CVD3 1-1114): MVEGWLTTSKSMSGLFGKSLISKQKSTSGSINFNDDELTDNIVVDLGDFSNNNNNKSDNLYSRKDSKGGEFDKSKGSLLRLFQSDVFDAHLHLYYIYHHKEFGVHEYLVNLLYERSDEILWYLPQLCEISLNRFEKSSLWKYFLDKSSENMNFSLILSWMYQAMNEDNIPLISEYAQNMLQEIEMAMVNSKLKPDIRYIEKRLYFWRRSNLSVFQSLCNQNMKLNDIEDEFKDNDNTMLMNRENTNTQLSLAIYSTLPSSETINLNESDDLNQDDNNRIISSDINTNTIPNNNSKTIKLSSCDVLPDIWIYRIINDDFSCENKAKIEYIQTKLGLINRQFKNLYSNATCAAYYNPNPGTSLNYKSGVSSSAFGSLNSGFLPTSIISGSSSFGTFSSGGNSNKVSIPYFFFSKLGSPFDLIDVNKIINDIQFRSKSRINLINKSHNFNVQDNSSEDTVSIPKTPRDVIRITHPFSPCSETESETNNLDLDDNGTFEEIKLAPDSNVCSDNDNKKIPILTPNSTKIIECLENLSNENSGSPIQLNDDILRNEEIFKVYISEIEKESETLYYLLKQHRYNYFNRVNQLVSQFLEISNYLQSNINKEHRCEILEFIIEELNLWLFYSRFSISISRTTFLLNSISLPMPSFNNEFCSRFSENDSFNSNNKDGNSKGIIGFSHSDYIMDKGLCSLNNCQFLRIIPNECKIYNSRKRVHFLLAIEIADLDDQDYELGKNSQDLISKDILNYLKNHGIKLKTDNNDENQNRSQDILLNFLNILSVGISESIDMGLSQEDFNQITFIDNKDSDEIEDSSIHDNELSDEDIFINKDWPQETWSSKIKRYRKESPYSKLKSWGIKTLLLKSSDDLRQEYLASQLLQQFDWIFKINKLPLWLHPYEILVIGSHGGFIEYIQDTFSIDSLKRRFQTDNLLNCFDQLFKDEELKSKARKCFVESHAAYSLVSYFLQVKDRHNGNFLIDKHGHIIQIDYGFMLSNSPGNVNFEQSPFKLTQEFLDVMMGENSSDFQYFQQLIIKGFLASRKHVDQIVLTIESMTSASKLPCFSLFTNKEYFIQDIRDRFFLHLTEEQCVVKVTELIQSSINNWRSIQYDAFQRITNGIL
Summary of the method: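 Enzyme was pre-incubated with compound for 5 min at room temperature. The reaction was started with substrate mix at twice final strength (PI, ATP, Tris-HCl pH 7.5, DTT, 0.05% Triton X-100, MnCl2) and run 50 min at room temperature. ADP was measured by ADP-Glo luminescence. IC50s came from in-plate duplicate 10-point 3-fold dilutions, with DMSO and reference-inhibitor controls. The C. parvum enzymes (wild type and mutants) were full-length proteins expressed from baculovirus in Sf21 cells.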

[9] = Hepatocytes metabolic stability; assay type: in vitro ADME; settings: human
Summary of the method: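 Test compound was incubated with liver microsomes or hepatocytes of each species, and parent depletion was quantified by LC-MS/MS. From this, in vitro half-life and intrinsic clearance were derived, along with predicted metabolic clearance and hepatic extraction ratio.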

C. parvum [10] = test: Washout assay, nanoluciferase-expressing C. parvum; assay type: cell-based, Cryptosporidium parvum; settings: regardless of the stage of drug exposure
Summary of the method: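 HCT-8 cells were grown to ~90% confluence, then infected with 400 nanoluciferase-expressing oocysts per well. Before infection, oocysts were primed for excystation with 10 mM HCl in water (10 min, 37 °C), then 2 mM sodium taurocholate in DPBS with Ca/Mg (10 min, 16 °C). Luminescence was read over time. RLU taken soon after infection served as day 0 and was used to normalize each timepoint.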

C. parvum [11] = test: Time-kill assay, nanoluciferase-expressing C. parvum; assay type: cell-based, Cryptosporidium parvum

CN(C)C[C@H](O)Cn1c2ccc(Br)cc2c2cc(Br)ccc21 (racemic) [wiskostatin, reference compound]
sporozoite invasion (C. parvum [1]): prevented sporozoite invasion and formation of trophozoites

CNC(=O)c1ccc(-c2cnn3ccc(C(=O)N(C[C@H]4CCC(=O)O4)c4ccc(OC(F)(F)F)cc4)cc23)cc1 [Compound 4, (R)-3-(4-(methylcarbamoyl)phenyl)-N-((5-oxotetrahydrofuran-2-yl)methyl)-N-(4-(trifluoromethoxy)phenyl)pyrazolo[1,5-a]pyridine-5-carboxamide]
IC50 (HsPI(4)K): 1.38 ± 0.13 µM
solubility [2]: 37 µM (≈ 20.4 µg/mL)
CC50 at 96 h (Cytotoxicity assay): 32.2 µM
half-life (Plasma stability [3]): > 2 h
half-life [4]: 1.6 h
efficacy in the mouse model (C. parvum [5]): poor in vivo efficacy
half-life (Plasma stability [6]): < 5 min
EC50 (C. parvum [7]): 0.349 ± 0.181 µM
half-life [8]: 3.58 h
IC50 (CpPI(4)K): 0.018 ± 0.011 µM
Hepatocytes ER [9]: 95%
half-life ([9]; hepatocytes): 4.8 min

CC(=O)Oc1ccccc1C(=O)Nc1ncc([N+](=O)[O-])s1 [NTZ, Nitazoxanide, reference compound]
IC50 (HsPI(4)K): > 30 µM
washout: cidal activity (C. parvum [10]): not cidal
CC50 at 96 h (Cytotoxicity assay): 34.9 µM
parasiticidal or parasitistatic (C. parvum [11]): static
efficacy in the mouse model (C. parvum [5]): not efficacious
IC50 (CpPI(4)K): > 10 µM
